# Calls of active or inactive are those of the source.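 Rule for the calls: active = IC50 of 10 µM or lower for blocking Epstein-Barr viral protein EBNA-1 from binding DNA; inactive = IC50 above 10 µM.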
# Biological target: EBNA-1 DNA-binding domain (Epstein-Barr virus)
# Assay: blockers of EBV EBNA-1 DNA binding, IC50 – biochemical, fluorescence polarization, dose response, assay provider data, late-stage follow-up (AID 493079)
# Details: recombinant EBNA1 DBD, Cy5-DNA fluorescence polarization
# Outline: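 Signal: Cy5 fluorescence polarization; assay system: EBNA-1 DBD (aa 448-610), E. coli-expressed; compound dosing: dose-response series of powder compound samples; probe or stimulus: Cy5 hairpin DNA probe, 36 bp; measure: IC50 from lowered polarization, reflecting more unbound DNA probe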
row,Structure (SMILES),IC50
1,Cc1ccc(C(=O)Nc2nc3cc(F)ccc3s2)cc1C,> 148 µM (inactive)
2,O=C(CSc1nnnn1-c1ccccc1)c1ccn(CC2CCCO2)c1 (stereo not given),> 148 µM (inactive)
3,COc1cccc2sc(NC(=O)c3ccc(C)c(C)c3)nc12,> 148 µM (inactive)
4,CS(=O)(=O)c1ccc2nc(NC(=O)c3ccc(Cl)cc3)sc2c1,inactive
5,COc1ccc2sc(NC(=O)c3ccc(C)c(C)c3)nc2c1,> 148 µM (inactive)
6,Cc1ccc(C(=O)Nc2nc3ccc(S(C)(=O)=O)cc3s2)cc1,> 148 µM (inactive)
7,CS(=O)(=O)c1ccc2nc(NC(=O)c3ccccc3Cl)sc2c1,> 148 µM (inactive)
8,Cc1ccc(C(=O)Nc2nc3cc(Br)ccc3s2)cc1C,> 148 µM (inactive)
9,COc1ccccc1C(=O)Nc1nc2ccc(S(C)(=O)=O)cc2s1,> 148 µM (inactive)
10,Cc1cccc(C(=O)Nc2nc3ccc(S(C)(=O)=O)cc3s2)c1,inactive
11,COc1ccc2nc(NC(=O)c3ccc(C)c(C)c3)sc2c1,> 148 µM (inactive)
12,Cc1cc(C(=O)CSc2nnnn2C)c(C)n1CC1CCCO1 (stereo not given),> 148 µM (inactive)
13,Cc1cc(C(=O)CSc2nnnn2C2CC2)c(C)n1CC1CCCO1 (stereo not given),inactive
14,Cc1ccccc1C(=O)Nc1nc2ccc(S(C)(=O)=O)cc2s1,> 148 µM (inactive)
15,CS(=O)(=O)c1ccc2nc(NC(=O)c3cccc(Cl)c3)sc2c1,> 148 µM (inactive)
16,CS(=O)(=O)c1ccc2nc(NC(=O)c3ccccc3F)sc2c1,> 148 µM (inactive)
17,COc1ccc(C(=O)Nc2nc3ccc(S(C)(=O)=O)cc3s2)cc1,inactive
18,Cc1ccc(C(=O)Nc2nc3ccc(Br)cc3s2)cc1C,> 148 µM (inactive)
19,COc1cccc(C(=O)Nc2nc3ccc(S(C)(=O)=O)cc3s2)c1,inactive
20,CS(=O)(=O)c1ccc2nc(NC(=O)c3cccc(F)c3)sc2c1,> 148 µM (inactive)

# Other lines, results leading:
row,IC50,Structure (SMILES)
1,> 148 µM (inactive),Cc1cc(C(=O)CSc2nnnn2-c2ccccc2)c(C)n1Cc1cccs1
2,> 148 µM (inactive),CCn1c(C)cc(C(=O)CSc2nnnn2-c2ccccc2)c1C
3,> 148 µM (inactive),Cc1cccc(-n2nnnc2SCC(=O)c2cc(C)n(CC3CCCO3)c2C)c1 (stereo not given)
4,> 148 µM (inactive),Cc1cc(C(=O)CSc2nnnn2-c2ccc(Cl)cc2)c(C)n1CC1CCCO1 (stereo not given)
5,inactive,COc1ccc(-n2nnnc2SCC(=O)c2cc(C)n(CC3CCCO3)c2C)cc1 (stereo not given)
6,> 148 µM (inactive),Cc1cc(C(=O)CSc2nnnn2-c2cccc(F)c2)c(C)n1CC1CCCO1 (stereo not given)
7,> 148 µM (inactive),Cc1ccccc1-n1nnnc1SCC(=O)c1cc(C)n(CC2CCCO2)c1C (stereo not given)
8,> 148 µM (inactive),COCCn1c(C)cc(C(=O)CSc2nnnn2-c2ccccc2)c1C
9,5.47 µM,Cc1ccc(-n2nnnc2SCC(=O)c2cc(C)n(CC3CCCO3)c2C)cc1 (stereo not given)
10,inactive,Cc1cc(C(=O)CSc2nnnn2-c2ccccc2)c(C)n1C
